The source of these data is ChEMBL document CHEMBL1144025, “1,3-Dipropyl-8-(1-phenylacetamide-1H-pyrazol-3-yl)-xanthine derivatives as highly potent and selective human A(2B) adenosine receptor antagonists” (Bioorg Med Chem, 2008).

What all share (type): cell-based
One test deals with T1, Adenosine receptor A3 (Homo sapiens, UniProt P0DMS8).
T1 sequence (P0DMS8 whole entry): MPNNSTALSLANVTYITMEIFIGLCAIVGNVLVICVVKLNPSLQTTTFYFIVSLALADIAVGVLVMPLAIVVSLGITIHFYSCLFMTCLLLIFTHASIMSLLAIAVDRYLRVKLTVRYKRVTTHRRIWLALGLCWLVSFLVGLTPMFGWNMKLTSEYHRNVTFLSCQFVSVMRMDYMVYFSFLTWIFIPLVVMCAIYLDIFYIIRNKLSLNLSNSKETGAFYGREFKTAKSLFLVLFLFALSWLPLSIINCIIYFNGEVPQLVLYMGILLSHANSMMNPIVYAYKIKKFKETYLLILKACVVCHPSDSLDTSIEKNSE
The experiment in a line: Displacement of [3H]MRE3008F20 from human adenosine A3 receptor expressed in CHO cells. Put shortly:
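Membranes (50 µg protein/assay) in 50 mM Tris-HCl, 10 mM MgCl2, 1 mM EDTA, pH 7.4, incubated 120 min at 4 °C with [³H]MRE3008F20 and at least 6–8 ligand concentrations. Nonspecific binding defined with 1 µM MRE 3008F20. Glass fiber filtration and counting. Ki via Cheng-Prusoff; n = 3–6.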

The target of another test is T2, Adenosine receptor A1 (Homo sapiens, UniProt P30542).
T2 sequence (P30542 whole entry): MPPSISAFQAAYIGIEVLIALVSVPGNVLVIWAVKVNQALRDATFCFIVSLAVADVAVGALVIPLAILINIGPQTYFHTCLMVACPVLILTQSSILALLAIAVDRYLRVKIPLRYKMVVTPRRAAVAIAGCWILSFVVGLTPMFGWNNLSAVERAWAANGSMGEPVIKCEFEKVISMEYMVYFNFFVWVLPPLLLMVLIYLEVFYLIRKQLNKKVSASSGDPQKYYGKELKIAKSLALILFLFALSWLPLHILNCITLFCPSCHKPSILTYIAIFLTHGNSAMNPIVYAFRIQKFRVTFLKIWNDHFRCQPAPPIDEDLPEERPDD
The experiment in a line: Displacement of [3H]DPCPX from human adenosine A1 receptor expressed in CHO cells.

The target of a further test is Adenosine receptor A2a (Homo sapiens, UniProt P29274). The experiment in a line: Displacement of [3H]ZM-241385 from human adenosine A2A receptor expressed in CHO cells. In a few lines: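 Membranes (50 µg protein/assay) in 50 mM Tris-HCl, 10 mM MgCl2, pH 7.4, incubated 60 min at 4 °C with [³H]ZM241385 and at least 6–8 concentrations of compound. Nonspecific binding defined with 1 µM ZM 241385. GF/B filtration and counting. Ki by Cheng-Prusoff; n = 3–6.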
Chain of Adenosine receptor A2a (P29274 whole entry): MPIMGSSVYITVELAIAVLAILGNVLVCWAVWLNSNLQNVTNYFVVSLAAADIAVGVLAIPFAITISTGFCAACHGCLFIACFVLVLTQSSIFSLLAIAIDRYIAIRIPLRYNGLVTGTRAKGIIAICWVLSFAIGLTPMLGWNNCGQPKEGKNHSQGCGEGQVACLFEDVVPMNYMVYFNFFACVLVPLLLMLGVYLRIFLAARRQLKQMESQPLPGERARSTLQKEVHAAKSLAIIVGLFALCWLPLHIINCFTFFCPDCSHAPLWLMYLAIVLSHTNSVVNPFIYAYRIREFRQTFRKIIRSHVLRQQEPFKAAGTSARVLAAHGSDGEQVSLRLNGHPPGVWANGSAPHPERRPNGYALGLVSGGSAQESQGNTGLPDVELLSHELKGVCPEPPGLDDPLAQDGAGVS

The next test concerns the target T3, Adenosine receptor A2b (Homo sapiens, UniProt P29275).
T3 sequence (P29275 whole entry): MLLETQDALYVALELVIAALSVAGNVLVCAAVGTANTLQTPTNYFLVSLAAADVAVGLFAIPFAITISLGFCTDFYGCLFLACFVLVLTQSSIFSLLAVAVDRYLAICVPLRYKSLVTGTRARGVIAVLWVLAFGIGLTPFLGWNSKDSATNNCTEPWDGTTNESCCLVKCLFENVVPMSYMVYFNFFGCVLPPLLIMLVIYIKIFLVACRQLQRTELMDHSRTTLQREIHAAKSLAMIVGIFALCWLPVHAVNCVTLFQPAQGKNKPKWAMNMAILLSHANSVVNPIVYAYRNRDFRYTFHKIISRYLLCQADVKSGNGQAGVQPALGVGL
The test is described as follows: Displacement of [3H]MRE2029F20 from human adenosine A2B receptor expressed in HEK293 cells. In a few lines:
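Membranes (50 µg protein/assay) in 50 mM Tris-HCl, 10 mM MgCl2, 1 mM EDTA, pH 7.4, incubated 120 min at 4 °C with [³H]MRE2029F20 and at least 6–8 compound concentrations. Nonspecific binding defined with 1 µM MRE 2029F20. GF/B filtration, scintillation counting. Ki via Cheng-Prusoff; n = 3–6.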

pKi: −log10 of the molar value. A value given as a limit tells only on which side of the number the result lay.

Turning to `CCCn1c(=O)c2[nH]c(-c3cc(C)n(CC(=O)Nc4cccc(Cl)c4)n3)nc2n(CCC)c1=O`, the pKi on Adenosine receptor A3 is less than 6.00. As for `CCCn1c(=O)c2[nH]c(-c3cc(C)n(CC(=O)Nc4ccc(Cl)cc4)n3)nc2n(CCC)c1=O`, the pKi at Adenosine receptor A1, at Adenosine receptor A2a and at Adenosine receptor A3 was less than 6.00 in each case. For `CCCn1c(=O)c2[nH]c(-c3nn(CC(=O)Nc4ccc(Cl)cc4)c(C)c3Cl)nc2n(CCC)c1=O`, the pKi at Adenosine receptor A3 is less than 6.00. Turning to `CCCn1c(=O)c2[nH]c(-c3ccn(CC(=O)Nc4ccc(Cl)cc4)n3)nc2n(CCC)c1=O`, the pKi on Adenosine receptor A3 is less than 6.00. Regarding `CCCn1c(=O)c2[nH]c(-c3cc(C)n(CC(=O)Nc4ccc(Br)cc4)n3)nc2n(CCC)c1=O`, the pKi at Adenosine receptor A1, at Adenosine receptor A2a and at Adenosine receptor A3 was less than 6.00 in each case. At Adenosine receptor A3, `CCCn1c(=O)c2[nH]c(-c3nn(CC(=O)Nc4ccc(Cl)cc4)c(C)c3Br)nc2n(CCC)c1=O` showed a pKi of less than 6.00. In turn, `CCCn1c(=O)c2[nH]c(-c3cc(C)n(CC(=O)Nc4ccc(I)cc4)n3)nc2n(CCC)c1=O` had a negative logarithm of the Ki (pKi) at Adenosine receptor A3 of less than 6.00. On the same count and under the same terms, then `CCCn1c(=O)c2[nH]c(-c3cc(C)n(CC(=O)Nc4ccc(C)cc4)n3)nc2n(CCC)c1=O`, with less than 6.00; and `CCCn1c(=O)c2[nH]c(-c3cc(C)n(CC(=O)Nc4ccc(F)cc4)n3)nc2n(CCC)c1=O`, with less than 6.00; and `CCCn1c(=O)c2[nH]c(-c3cc(C)n(CC(=O)Nc4ccccc4)n3)nc2n(CCC)c1=O`, with less than 6.00.

As to `CCCn1c(=O)c2[nH]c(-c3cc(C)n(CC(=O)Nc4ccc(N(C)C)cc4)n3)nc2n(CCC)c1=O`, the pKi on Adenosine receptor A3 and at Adenosine receptor A2b was less than 6.00 throughout. Regarding `CCCn1c(=O)c2[nH]c(-c3cc(OCC(=O)Nc4ccc(OC)c(OC)c4)nn3C)nc2n(CCC)c1=O`, the pKi at Adenosine receptor A1, at Adenosine receptor A2a and at Adenosine receptor A3 was less than 6.00 in each case. Regarding `CCCn1c(=O)c2[nH]c(-c3cc(CC)n(CC(=O)Nc4ccc(Cl)cc4)n3)nc2n(CCC)c1=O`, the pKi at Adenosine receptor A3 and on Adenosine receptor A2b was less than 6.00 throughout. On to `CCCn1c(=O)c2[nH]c(-c3cc(C)n(CC(=O)Nc4ccc(OC)c(OC)c4)n3)nc2n(CCC)c1=O`, for which the pKi at Adenosine receptor A3 is less than 6.00.

Regarding `CCCn1c(=O)c2[nH]c(-c3cc(C)n(CC(=O)Nc4cccc5ccccc45)n3)nc2n(CCC)c1=O`, the pKi on Adenosine receptor A3 and at Adenosine receptor A2b was less than 6.00 in each case. On to `CCCn1c(=O)c2[nH]c(-c3nn(CC(=O)Nc4ccc(Cl)cc4)c(C)c3I)nc2n(CCC)c1=O`, for which the pKi at Adenosine receptor A3 and on Adenosine receptor A2b was less than 6.00 in each case.

Consider `CCCn1c(=O)c2[nH]c(-c3cc(C)n(CC(=O)Nc4ccc(Cl)c(Cl)c4)n3)nc2n(CCC)c1=O`, for which the pKi at Adenosine receptor A3 was less than 6.00.

For `CCCn1c(=O)c2[nH]c(-c3cc(C)n(CC(=O)Nc4ccc(OC)cc4)n3)nc2n(CCC)c1=O`, the pKi at Adenosine receptor A3 is less than 6.00. Still for that read-out and setting: then `CCCn1c(=O)c2[nH]c(-c3cc(C)n(CC(=O)Nc4cccc(OC)c4)n3)nc2n(CCC)c1=O`, with less than 6.00. The same measure, in the same setting: next, `CCCn1c(=O)c2[nH]c(-c3cc(C)n(CC(=O)Nc4ccc(C)c(C)c4)n3)nc2n(CCC)c1=O`: less than 6.00.
